Source: ChEMBL document CHEMBL4706489, “Hydrogen sulfide releasing oridonin derivatives induce apoptosis through extrinsic and intrinsic pathways” (Eur J Med Chem, 2020)
The source made the active and inactive calls. No cut-off for these calls is given here.

Tests used:
B16 = experiment: Antiproliferative activity against mouse B16 cells assessed as reduction in cell viability after 72 hrs by MTT assay; conditions: B16, 72 h
L02 = experiment: Cytotoxicity against human L02 cells assessed as cell viability after 72 hrs by MTT assay; conditions: L02, 72 h
HepG2 [1] = experiment: Induction of cell cycle arrest in human HepG2 cells assessed as accumulation at G2 phase at 1 uM after 48 hrs by propidium iodide staining based flow cytometric analysis (reference value: 16.48 to 16.97%); format: functional
Method in brief: (§1)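 HepG2 cells were treated with 0, 0.50, 1.0 or 2.0 test agent for 48 h. Cells were washed in cold PBS and fixed in 70% ethanol at −20 °C overnight. DNA-content distribution was measured by flow cytometry. Mean ± SD, three independent experiments.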

K562 [2] = experiment: Induction of cell cycle arrest in human K562 cells assessed as accumulation at S phase at 1 uM after 48 hrs by propidium iodide staining based flow cytometric analysis (reference value: 44.73 to 45.96%); format: functional
HepG2 [3] = experiment: Induction of cell cycle arrest in human HepG2 cells assessed as accumulation at G1 phase at 2 uM after 48 hrs by propidium iodide staining based flow cytometric analysis (reference value: 49.46 to 50.3%); format: functional
Method in brief: as §1

HepG2 [4] = experiment: Antiproliferative activity against human HepG2 cells assessed as reduction in cell viability after 72 hrs by MTT assay; conditions: HepG2, 72 h
HepG2 [5] = experiment: Induction of apoptosis in human HepG2 cells assessed as viable cells at 1 uM after 48 hrs by annexin V FITC and propidium iodide staining based flow cytometric analysis (reference value: 93.5%); format: functional; conditions: read-out: Activity
K562 [6] = experiment: Induction of apoptosis in human K562 cells assessed as viable cells at 1 uM after 48 hrs by annexin V FITC and propidium iodide staining based flow cytometric analysis (reference value: 96.76%); format: functional; conditions: read-out: Activity
K562 [7] = experiment: Induction of cell cycle arrest in human K562 cells assessed as accumulation at G2 phase at 0.5 uM after 48 hrs by propidium iodide staining based flow cytometric analysis (reference value: 10.96 to 12.03%); format: functional
K562 [8] = experiment: Induction of apoptosis in human K562 cells assessed as nuclear fragmentation after 24 to 48 hrs by Hoechst 33258 staining based fluorescence microscopic method; format: functional, cell-based; conditions: dose 1-4 µM, time 24-48 hrs
Method in brief: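 K562 cells were exposed to 1.0, 2.0 or 4.0 test agent, with DMSO as vehicle control, for 24 h and 48 h. They were harvested, washed twice in PBS and stained with Hoechst 33258 (0.5 mg/mL in PBS) for 30 min in darkness. Slides were viewed by fluorescence microscopy with a DAPI filter. Three random fields of about 200 nuclei per sample were scored as % apoptotic nuclei. Three independent experiments.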

[9] = Cytotoxicity against human PBMC cells assessed as cell viability after 72 hrs by MTT assay
HepG2 [10] = experiment: Induction of cell cycle arrest in human HepG2 cells assessed as accumulation at G1 phase at 0.5 uM after 48 hrs by propidium iodide staining based flow cytometric analysis (reference value: 49.46 to 50.3%); format: functional
Method in brief: as §1

HepG2 [11] = experiment: Induction of apoptosis in human HepG2 cells assessed as early apoptotic cells at 2 uM after 48 hrs by annexin V FITC and propidium iodide staining based flow cytometric analysis (reference value: 2.89%); format: functional
K562 [12] = experiment: Induction of apoptosis in human K562 cells assessed as necrotic cells at 2 uM after 48 hrs by annexin V FITC and propidium iodide staining based flow cytometric analysis (reference value: 0.69%); format: functional
HepG2 [13] = experiment: Induction of apoptosis in human HepG2 cells assessed as late apoptotic cells at 0.5 uM after 48 hrs by annexin V FITC and propidium iodide staining based flow cytometric analysis (reference value: 3.17%); format: functional
K562 [14] = experiment: Induction of apoptosis in human K562 cells assessed as decrease in C-IAP1 protein expression at 1 uM after 24 hrs by chemiluminescence based apoptosis array method; format: functional, cell-based
Method in brief: (§2)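 K562 cells were treated with 1 test agent for 24 h. Diluted total-cell lysates were applied to a human apoptosis antibody array covering 35 apoptosis-related proteins for 24 h. Unbound protein was washed off, and arrays were probed with a biotinylated detection antibody for 1 h. Relative expression was read from chemiluminescent signal by digital imaging.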

K562 [15] = experiment: Induction of apoptosis in human K562 cells assessed as early apoptotic cells at 1 uM after 48 hrs by annexin V FITC and propidium iodide staining based flow cytometric analysis (reference value: 2.13%); format: functional
HCT-116 = experiment: Antiproliferative activity against human HCT-116 cells assessed as reduction in cell viability after 72 hrs by MTT assay; conditions: HCT-116, 72 h
K562 [16] = experiment: Induction of cell cycle arrest in human K562 cells assessed as accumulation at G1 phase at 0.5 uM after 48 hrs by propidium iodide staining based flow cytometric analysis (reference value: 43.24 to 43.37%); format: functional
K562 [17] = experiment: Induction of apoptosis in human K562 cells assessed as late apoptotic cells at 2 uM after 48 hrs by annexin V FITC and propidium iodide staining based flow cytometric analysis (reference value: 0.42%); format: functional
HepG2 (human) = experiment: Induction of apoptosis in human HepG2 cells after 48 hrs by annexin V FITC and propidium iodide staining based flow cytometric analysis; conditions: dose 0.5-2 µM
HepG2 [18] = experiment: Induction of apoptosis in human HepG2 cells assessed as early apoptotic cells at 1 uM after 48 hrs by annexin V FITC and propidium iodide staining based flow cytometric analysis (reference value: 2.89%); format: functional
[19] = Selectivity ratio of IC50 for cytotoxicity against human L02 cells to IC50 for antiproliferative activity against human K562 cells; format: toxicity, cell-based; conditions: read-out: Ratio IC50
K562 [20] = experiment: Induction of apoptosis in human K562 cells assessed as increase in Bax protein expression at 1 uM after 24 hrs by chemiluminescence based apoptosis array method; format: functional, cell-based
Method in brief: as §2

K562 [21] = experiment: Induction of mitochondrial membrane potential loss in human K562 cells after 48 hrs by JC1 staining based flow cytometric analysis; format: functional, cell-based; conditions: dose 0.5-2 µM
Method in brief: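 K562 and HepG2 cells in 6-well plates were exposed for 48 h at 0, 0.50, 1.0 and 2.0 µM, with DMSO vehicle control. After trypsinization, cells were stained with JC-1 (0.5 mg/mL) at 37 °C in darkness for 30 min, then washed with PBS. Membrane potential was read by flow cytometry. Mean ± SD, three independent experiments.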

[22] = Selectivity ratio of IC50 for cytotoxicity against human PBMC cells to IC50 for antiproliferative activity against human K562 cells; format: toxicity, cell-based; conditions: read-out: Ratio IC50
K562 [23] = experiment: Induction of apoptosis in human K562 cells assessed as increase in DR5 protein expression at 1 uM after 24 hrs by chemiluminescence based apoptosis array method; format: functional, cell-based
Method in brief: as §2

HepG2 [24] = experiment: Induction of apoptosis in human HepG2 cells assessed as viable cells at 2 uM after 48 hrs by annexin V FITC and propidium iodide staining based flow cytometric analysis (reference value: 93.5%); format: functional; conditions: read-out: Activity
K562 [25] = experiment: Induction of apoptosis in human K562 cells assessed as early apoptotic cells at 2 uM after 48 hrs by annexin V FITC and propidium iodide staining based flow cytometric analysis (reference value: 2.13%); format: functional

SMILES: C=C1C(=O)[C@]23[C@H](OC(=O)CCC(=O)OCCCCCCOc4ccc(-c5cc(=S)ss5)cc4)[C@H]1CC[C@H]2[C@@]12CO[C@@]3(O)[C@@H](O)[C@@H]1C(C)(C)CC[C@@H]2OC(C)=O
- IC50 (B16): 12.9 µM
- IC50 (L02): 17.6 µM
- Activity (HepG2 [1]): 11.5%
- Activity (K562 [2]): 55.54%
- Activity (HepG2 [3]): 65.1%
- IC50 (HepG2 [4]): 2.57 µM
- viability at 1 µM (HepG2 [5]): 60.5%
- viability at 1 µM (K562 [6]): 79.1%
- Activity (K562 [7]): 11.07%
- Activity (K562 [8]): Dose-dependent effect
- IC50 [9]: > 50 µM
- Activity (HepG2 [10]): 55.35%
- Activity (HepG2 [11]): 26.44%
- Activity (K562 [12]): 1.57%
- Activity (HepG2 [13]): 10.09%
- Activity (K562 [14]): Active
- Activity (K562 [15]): 11.39%
- IC50 (HCT-116): 5.81 µM
- Activity (K562 [16]): 38.61%
- Activity (K562 [17]): 27.29%
- Activity (HepG2 (human)): Dose-dependent effect
- Activity (HepG2 [18]): 25.53%
- selectivity ratio [19]: 20
- Activity (K562 [20]): Active
- Activity (K562 [21]): Dose-dependent effect
- selectivity ratio [22]: 20
- Activity (K562 [23]): Active
- viability at 2 µM (HepG2 [24]): 31.5%
- Activity (K562 [25]): 23.75%
